# Bioassay records: PubChem, Broad Institute
# Sampled rows, rich in hits. Any-hit rate of the full collection: about 2.2%.
# ERp5 inh: inhibitors of ERp5-driven insulin aggregation, primary screen, biochemical, turbidity, absorbance 650 nm, single point | hit rate 0.05% among 350,000 | AID 651711, 2012 | inhibition, % at 9.99 µM | 90 min | Protein disulfide-isomerase A6 (Homo sapiens), Q15084;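 active = mean replicate inhibition above about 25%, with every replicate also reaching it, limit read from the data, passing the limit was not always enough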
# Target sequence (Q15084 whole entry, looked up): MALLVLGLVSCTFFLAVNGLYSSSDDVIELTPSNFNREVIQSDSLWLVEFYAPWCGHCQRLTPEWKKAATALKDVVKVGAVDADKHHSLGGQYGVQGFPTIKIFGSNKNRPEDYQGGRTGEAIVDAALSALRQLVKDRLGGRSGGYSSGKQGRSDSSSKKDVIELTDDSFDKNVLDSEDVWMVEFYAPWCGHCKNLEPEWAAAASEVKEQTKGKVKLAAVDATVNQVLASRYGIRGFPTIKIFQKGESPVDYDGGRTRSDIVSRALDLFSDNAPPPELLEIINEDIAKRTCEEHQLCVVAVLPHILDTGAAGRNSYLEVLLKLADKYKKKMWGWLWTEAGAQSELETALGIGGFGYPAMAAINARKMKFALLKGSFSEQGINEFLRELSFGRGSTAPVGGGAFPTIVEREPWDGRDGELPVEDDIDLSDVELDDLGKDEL
# PvdQ acylase: P. aeruginosa PvdQ acylase inhibitors, primary screen, biochemical, fluorescence, plate reader and imaging, single point; purified PvdQ acylase; AID 488965, 2010; PvdQ acylase [Pseudomonas aeruginosa LESB58]; inhibition, % at 10 µM; hit rate 0.063% among 340,000; in the data active = inhibition above about 30%, passing the limit was not always enough;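 note: 0% = vehicle neutral wells and 100% = reference inhibitor wells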
# HIV Env fusion: inhibitors of HIV-1 Env-driven cell-cell fusion, primary screen, HeLa-JRFL effector, CEM21 target cells, luciferase. AID 651610, 2012. hit rate 1.1% among 360,000. inhibition, % at 12.3 µM;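 active = mean replicate inhibition score of at least 50 and every replicate individually at or above 50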;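 note: 0% = plate neutral controls and 100% = maraviroc near 300 nM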
# PDI turbidity: inhibitors of human PDI, primary screen, biochemical, turbidity, single point, plate reader; AID 588391, 2011; hit rate 0.052% among 350,000; inhibition, % at 10 µM; Protein disulfide-isomerase (Homo sapiens), P07237; PDI insulin aggregation turbidity, A650, 90 min;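 active = mean inhibition across replicates of 30% or more, whatever share of single replicates reach that level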
# FN deposition inh: inhibitors of fibronectin matrix deposition, primary screen, AH1F cells, Alexa488-fibronectin fluorescence, plate reader; AH1F fibroblasts, overnight; inhibition, % at 12.6 µM; hit rate 0.086% among 350,000; AID 743247, 2014;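 active = mean inhibition across replicates of 30% or more, regardless of how many single replicates reach that level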;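 note: positive control wells lacked labelled fibronectin entirely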
#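 Measured by – fluorescence 485/525 nm · System – AH1F fibroblast monolayer, labelled fibronectin deposition · Amount – 10000 cells per well · Buffer or medium – serum-reduced DMEM (2% serum) · Doses – single dose, pinned · Also added – fluorescent fibronectin at 24 nM final · Schedule – 1 h cell attachment, overnight exposure to compound and label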
# Ecoli rRNA inh: reduced GFP signal of wild-type E. coli, primary screen, bacterial rRNA inhibitor project, GFP/RFP fluorescence, OD600, single point; E. coli WT GFP vs humanized-ribosome RFP mutants, 24 h; active compounds read low; DMSO median 0, no signal -100; GFP signal change (wild-type ribosome), % (concentration not given with the values); hit rate 1.6% among 350,000;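 active = significant combined selectivity score with lowered wild-type GFP, culture density cut under 30%, mutant RFP and density less affected; inactive = any of these conditions unmet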
# Starred values were filed as active, the others as inactive; · = not tested or not shown; [ ] = dose if it differs, or a comment.
SMILES,ERp5 inh,PvdQ acylase,HIV Env fusion,PDI turbidity,FN deposition inh,Ecoli rRNA inh
COc1cc(OC)c(NC(=O)Nc2ccc(OC)c(OC)c2)cc1Cl,·,8.9,-31.9,-2.9,-3.4,·
O=C(Nc1ccc(OCC(F)(F)C(F)F)c(C(F)(F)F)c1)c1ccccc1O,·,-0.6,78.0*,13.5,6.3,·
O=C(NNC(=O)C(c1ccccc1)c1ccccc1)c1ccccn1,-0.6,-0.5,74.3*,15.9,21.2,-28.8
COc1cc(OC)nc(Oc2ccccc2C(=O)Oc2ccc(Cl)cc2)n1,-6.2,-8.4,·,-2.0,·,-14.5
CCOC(=O)N(C)C[C@@H]1OCc2cn(nn2)CCCC(=O)N([C@H](C)CO)C[C@H]1C,3.7,·,57.2*,·,0.4,0.8
CC(=NN1CC(=O)NC1=O)c1ccc([N+](=O)[O-])o1,6.9,10.9,-10.1,-0.9,-2.9,-38.2*
O=c1oc2c(CN3CCOCC3)c(O)ccc2c2c1CCC2,·,-18.8,-58.2,8.9,-3.0,·
Cc1ccc(C2(C)CC(C)(C)N(C(=O)CSc3nnc(C)s3)c3ccccc32)cc1 (stereo unspecified),·,-0.3,25.9,1.1,9.3,·
COc1ccc(CCC(C)NCc2cc(OC)cc(OC)c2)cc1 (stereo unspecified),-2.0,-15.7,71.1*,-2.2,9.3,2.8
O=C1C(Cl)=C(Nc2ccc3cn[nH]c3c2)C(=O)c2ccccc21,3.1,5.7,-59.9,13.3,71.0*,-12.4
Cc1noc(C)c1NC(=O)Nc1ccc2c(c1)C(=O)N([C@H](C)CO)C[C@@H](C)[C@@H](CN(C)C(=O)Nc1ccc(F)cc1)O2,50.7*,·,-48.2[16.7 µM],·,-9.4,5.7
CCCC(=O)Nc1ccc2c(c1)OC[C@@H](C)N(CCC)C[C@H](C)[C@H](OC)CN(C)C2=O,-3.2,·,22.4[16.7 µM],·,1.3,1.0
COc1c(O)cc2c(c1O)C1OC(CO)C(O)C(O)C1OC2=O (stereo unspecified),5.4,-13.8,12.5,0.8,1.4,-22.3*
COC(=O)c1c(NC(=O)CN2CCC3(O)CCCCC3C2c2ccccc2OC)sc(C)c1C (stereo unspecified),0.2,4.1,27.5,7.1,15.8,8.5
C[C@@H]1CN([C@@H](C)CO)C(=O)c2cccc(NC(=O)c3ccncc3)c2O[C@H]1CN(C)C(=O)Nc1ccc(C(F)(F)F)cc1,0.8,·,-6.4[16.7 µM],·,·,-2.3
CCCC#Cc1ccc2c(c1)O[C@@H](CN(C)C(=O)C1CCCCC1)[C@H](C)CN([C@H](C)CO)S2(=O)=O,·,·,62.3*[16.7 µM],·,·,-4.2
COc1ccc(-c2ccc3c(c2)[C@@H]2[C@@H](CCN2S(=O)(=O)c2ccc(F)cc2)[C@H](CO)N3C)cc1,1.8,·,·,·,8.1,1.4
CCCN(CCC)c1ncnc2nc[nH]c12,-3.3,-2.3,61.8*,-11.2,15.2,-6.3
CNC[C@@H]1Oc2ccc(NC(=O)CCCN(C)C)cc2CC(=O)N([C@@H](C)CO)C[C@H]1C,-1.8,·,-5.3[16.7 µM],·,·,8.0
CNC[C@@H]1Oc2c(NC(=O)C3CCOCC3)cccc2C(=O)N([C@H](C)CO)C[C@H]1C,-1.4,·,7.8[16.7 µM],·,2.8,0.6
O=C(NCCO)N1c2ccccc2Sc2ccccc21,0.3,7.0,5.5,5.8,15.2,3.2
O=C(c1c[nH]c(C(=O)C(Cl)(Cl)Cl)c1)c1ccc(F)cc1Cl,-1.8,-1.5,4.1,8.0,-1.4,-35.5*
COc1ccc(CNC(=O)CNC(c2ccccc2)c2ccccc2)cc1OC,1.0,10.0,-1.8,-0.4,-0.4,-28.0*
Cc1ccc(C[n+]2cc(-c3ccc(Cl)cc3)n3c2CCC3)cc1,3.4,-8.1,22.8,-11.2,-13.7,-46.8*
